The results in this text go back to publication PMC4292800 (Bioorganic & medicinal chemistry, 2014).

Series [1] in a line: Oxidation kinetics of 1 into 2 by HPLC. The series is classed as physicochemical. The procedure, abridged: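 In PBS, alone or with 10 mM H2O2 (a tenfold excess), the test compound's conversion to its oxidised product was followed by reverse-phase HPLC on a C-18 column (Synergi Hydro-RP, 4 μm, 80 Å, 150 × 4.6 mm), and a conversion rate was derived. N-acetylcysteine was then added in limiting amount to mimic cellular thiol addition; the adduct was confirmed by FTMS.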

Series [2] relates to primary CD34+ normal human blood stem cells. As to the kind of experiment: MTT cytotoxicity selectivity, normal blood stem cells versus AML cells. The series is classed as cell-based. As to conditions: CD34+ normal human blood stem cells vs MA9.3RAS. In a few lines: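 Both cell types get the same MTT assay. AML cells are cultured in IMDM with 20% bovine calf serum; UCB cells in the same medium plus SCF, IL-3, IL-6, Flt-3L and TPO. Cells are seeded at 4 × 10^4/well, held overnight at 37°C, then exposed 48 h to freshly dissolved test compound. Medium is replaced with MTT for 4 h, then DMSO, OD 575 nm. IC50 comes from a four-parameter sigmoid fit (triplicates, repeated twice), and the ratio is normal IC50 over AML IC50.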

Series [3] in a line: Oxidation of 14 to 14-ox/14-red by HPLC. It is filed as physicochemical. The procedure, abridged: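 Oxidation of the test compound to its bicyclic oxidised/reduced products was followed by reverse-phase C-18 HPLC. Under normal atmosphere the reaction was fitted as pseudo-zero-order to give t1/2. Activation used one molar equivalent of hydrogen peroxide, and rate enhancement was estimated from a lower-limit t1/2 against the atmosphere-only reaction.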

The structures appear in SMILES notation.

As to `CN(CC(=O)Nc1cc(O)ccc1O)c1ccccc1` [Compound 1, N-(2,5-dihydroxyphenyl)-2-(methyl(phenyl)amino) acetamide], the “rate of conversion of 1 to 2” value in series [1] (PBS, absence of exogenous oxidant) is listed as 0.011 ± 0.002 min^−; in series [1] (presence of 10 mM H2O2, a tenfold excess), 0.6 ± 0.1 min^−. In series [1] (PBS, no exogenous oxidant, in one hour), the “conversion of 1 to 2” value is recorded as “approximately 50%”. Further, the “rate of conversion of 1 into 2” value in series [1] (with hydrogen peroxide (Figure 2D legend)) is 0.6 min⁻¹.
Consider `O=C(COc1ccccc1)Nc1cc(O)ccc1O` [Compound 10, N-(2,5-dihydroxyphenyl)-2-phenoxyacetamide], for which, in series [2], the “selectivity factor (ratio of IC50 of normal cells over IC50 of AML cells)” value was “limited selectivity”.
Turning to `O=C(CSc1ccccc1)Nc1cc(O)ccc1O` [Compound 11, N-(2,5-dihydroxyphenyl)-2-(phenylthio)acetamide], the “selectivity factor (ratio of IC50 of normal cells over IC50 of AML cells)” value in series [2] was “limited selectivity”.
For `O=C(CNC1CCCCC1)Nc1cc(O)ccc1O` [Compound 14, 2-(cyclohexylamino)-N-(2,5-dihydroxyphenyl)acetamide], the “time for conversion of all 14” value in series [3] (hydrogen peroxide (Figure 3C legend)) is listed as “less than 0.1 hrs”. In addition, the “activation by hydrogen peroxide” value in series [3] (rate enhancement with hydrogen peroxide vs atmosphere) is recorded as “more than 150 fold”. For the same compound, the “conversion of 14 to its oxidation product” value in series [3] (under argon atmosphere, two hours) turned out to be 4±3%.
